Sampled rows, rich in hits. Any-hit rate of the full collection: about 4.2%.
XBP1 UPR activ = adaptive UPR (XBP1) activation; AID 463104; hit rate 0.33% among 330,000; CHO-XBP1 luciferase reporter, IRE1-XBP1 UPR activation, luminescence; percent of tunicamycin response, DMSO as zero; activation, % at 20 µM;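 active = versus positive control, 20 µM dose yields 30% or more activation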;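 note: 100% = tunicamycin at 10 µg/mL and 0% = DMSO only wells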
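assay system = CHO-XBP1 luciferase reporter cells | amount = 1000 cells/well | buffer or medium = F12 plus 10% FBS | compound dosing = single point, 20 µM final compound, 1% DMSO | incubation = 16-18 h cell attachment at 37 °C, then 6 h compound exposure | detection = Steady-Glo luminescence read | controls = tunicamycin 10 µg/mL and vehicle-only wells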
Lipid droplet = modulators of hepatic lipid droplet formation. hit rate 0.4% among 240,000. inhibition, % at 6.5 µM. AID 1656. AML12 mouse hepatocytes, oleate lipid droplets, BODIPY imaging;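 active = lipid droplet intensity inhibited by at least 50%, with more than 500 cells counted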
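Assay system: AML12 mouse liver cells | Compound: 6.5 µM single-point dosing | Schedule: Overnight exposure | Technique: Fluorescence imaging, 20x objective, two fields per well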
CHOP inh = CHOP inhibition in unfolded protein response; CHO-K1 CHOP-promoter luciferase, tunicamycin-induced, 15-18 h; AID 2732; inhibition, % at 10 µM; hit rate 3.8% among 220,000;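 active = compounds that reduced the stress-induced luciferase reporter signal by more than about 70% of percent inhibition, limit read from the data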;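 note: 0% = tunicamycin plus vehicle and 100% = wells without tunicamycin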
TMEM16A inh = blocks the mouse calcium-activated chloride channel TMEM16A. HEK293 TMEM16A/YFP iodide influx fluorescence, ionomycin. normalized B-score (activity score, 25-100; higher = stronger inhibition) at 10 µM. hit rate 1.2% among 310,000;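 active = ratio plate-corrected score three or more library SD toward inhibition, starting fluorescence score within five deviations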;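 note: score derived from kinetic fluorescence span divided by baseline fluorescence per well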
Target sequence (Q8BHY3 whole entry, looked up): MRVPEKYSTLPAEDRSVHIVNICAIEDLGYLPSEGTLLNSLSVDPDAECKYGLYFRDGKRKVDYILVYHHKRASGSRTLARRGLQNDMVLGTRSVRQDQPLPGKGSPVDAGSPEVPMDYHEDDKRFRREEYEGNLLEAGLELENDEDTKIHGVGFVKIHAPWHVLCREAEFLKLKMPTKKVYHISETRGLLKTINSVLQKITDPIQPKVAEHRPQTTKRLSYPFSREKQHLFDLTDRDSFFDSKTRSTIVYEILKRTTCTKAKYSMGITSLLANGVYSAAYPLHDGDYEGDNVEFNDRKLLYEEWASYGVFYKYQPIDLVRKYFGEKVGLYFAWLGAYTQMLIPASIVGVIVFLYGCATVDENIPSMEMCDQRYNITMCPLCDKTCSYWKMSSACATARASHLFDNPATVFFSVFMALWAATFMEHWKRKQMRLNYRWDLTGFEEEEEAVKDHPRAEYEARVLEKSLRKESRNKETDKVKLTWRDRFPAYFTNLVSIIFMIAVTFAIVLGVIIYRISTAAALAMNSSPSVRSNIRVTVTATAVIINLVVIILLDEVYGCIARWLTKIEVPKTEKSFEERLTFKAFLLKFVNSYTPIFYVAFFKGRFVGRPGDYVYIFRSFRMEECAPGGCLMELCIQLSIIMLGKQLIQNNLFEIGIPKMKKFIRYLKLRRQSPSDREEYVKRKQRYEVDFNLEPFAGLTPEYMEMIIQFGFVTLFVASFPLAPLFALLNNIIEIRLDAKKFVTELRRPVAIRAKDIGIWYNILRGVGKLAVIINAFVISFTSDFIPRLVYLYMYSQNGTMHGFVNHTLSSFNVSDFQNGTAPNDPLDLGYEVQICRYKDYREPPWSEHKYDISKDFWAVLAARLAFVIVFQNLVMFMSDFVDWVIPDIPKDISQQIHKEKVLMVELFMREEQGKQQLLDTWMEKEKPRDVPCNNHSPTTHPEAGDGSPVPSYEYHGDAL
TMEM16A act = activators or potentiators of mouse TMEM16A chloride channel | HEK293 TMEM16A/YFP-H148Q/I152L, iodide quench fluorescence; stronger effect = lower value | hit rate 0.3% among 340,000 | B-score at 10 µM | Q8BHY3;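 active = fluorescence-ratio B-score plate-corrected deviation score at least 3 library SD below zero, with starting fluorescence score within 5 deviations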;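 note: channel opened by trigger with iodide after compound preincubation; score built on the fluorescence ratio of max minus min over baseline; more negative score means more quench and so TMEM16A activation or potentiation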
CHOP UPR activ = activators of apoptotic arm of unfolded protein response (CHOP); CHO-CHOP luciferase reporter, UPR activation, luminescence; percent of tunicamycin response over DMSO baseline; activation, % at 10 µM; hit rate 0.34% among 330,000; AID 449763;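 active = at 10 µM dose, activation of 40% or more, normalized to positive control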;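 note: 100% = tunicamycin at 10 µg/mL and 0% = DMSO alone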
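Dosing – one dose, 10 µM in 0.5% DMSO · System – CHO-CHOP cells, stable luciferase reporter of PERK-eIF2a-CHOP signalling · Input – 500 cells/well · Control set – tunicamycin 10 µg/mL final as positive, DMSO-only wells as negative · Timing – 6 h compound treatment, 37 °C · Measure – % activation vs tunicamycin · Technique – luminescence read with Steady-Glo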
CHOP UPR conf = apoptotic UPR (CHOP) activation, confirmed | shares compounds with CHOP UPR activ | CHO-CHOP cells, CHOP-luciferase reporter luminescence; percent of tunicamycin response, DMSO as zero | activation, % at 10 µM | hit rate 64% among 1,000 | AID 463112; in the data active = activation above about 33%;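 note: 0% = DMSO wells and 100% = tunicamycin 10 µg/mL wells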
XBP1 UPR conf = adaptive UPR (XBP1) activation, confirmed | shares compounds with XBP1 UPR activ | CHO-XBP1 IRE1-XBP1 luciferase reporter, luminescence | activation, % at 20 µM | hit rate 63% among 1,000 | AID 485299;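 active = reporter signal at least 30% of the positive control's activation in two or more of four replicate wells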;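 note: plate controls were DMSO negative control for no effect and tunicamycin 10 µg/mL positive control for full effect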
Numbers without * were called inactive; i = inactive; . = no result shown.

SMILES	XBP1 UPR activ	Lipid droplet	CHOP inh	TMEM16A inh	TMEM16A act	CHOP UPR activ	CHOP UPR conf	XBP1 UPR conf
Cn1c2ccccc2c2cc(/C=N/NC(=O)c3cc(O)ccc3O)ccc21	33*	9	.	i	i	169*	84*	87*
CCn1cc(C(=O)NC(=S)Nc2sc3c(c2C(=O)OC)CCCCCC3)cn1	60*	22	78*	i	i	71*	35*	57*
COc1ccc(CN(C(=O)c2ccc(C)cc2)C2CCS(=O)(=O)C2)cc1 (stereo not given)	-6	3	.	i	i	2	.	.
COc1cccc(-n2c(SCC(=O)N3CCc4ccccc43)nnc2-c2c[nH]c3ccccc23)c1	336*	0	90*	i	i	102*	43*	229*
Cc1nn(-c2ccccc2)c(C)c1/C=N/NC(=O)CSc1nc2ccccc2c(=O)n1-c1ccc(Br)cc1	69*	.	85*	i	i	252*	60*	111*
COCc1cc(C)nc(OCC(=O)N/N=C/c2ccc(-c3cc([N+](=O)[O-])ccc3Cl)o2)c1C#N	342*	10	92*	i	i	53*	70*	277*
COc1cc(C(CCN2CCCC2)c2c(OC)cc(OC)c3ccc(=O)oc23)cc(OC)c1OC (stereo not given)	0	-5	22	i	i	-2	.	.
Cc1ccc(C(=O)C(C(=O)/C=C/c2ccccc2)=C2SCCCS2)cc1	30*	-28	-79	i	i	75*	96*	39*
CCN(CC)S(=O)(=O)c1ccc(N/N=C(\C)c2ccc3c(c2)OCO3)c([N+](=O)[O-])c1	211*	12	92*	i	i	155*	63*	155*
O=C1NC(=O)C(CC(=O)N(Cc2ccco2)C2(C(=O)NC3CCCC3)CCCCC2)N1 (stereo not given)	0	-19	27	i	i	5	.	.
COC(=O)c1sccc1N(C)S(C)(=O)=O	-3	4	-7	i	i	1	.	.
Cc1ccc2nc(-c3ccc(NC(=S)NC4CC(C)(C)NC(C)(C)C4)cc3)sc2c1	49*	30	59	i	i	60*	63*	61*
Cc1ccc(CCS(=O)(=O)c2ccc(C(C)(C)C)cc2)cn1	-5	-2	.	i	i	0	.	.
CCCN1C(=O)C(=O)c2cc(C)ccc21	16	.	.	.	i	2	.	.
COc1ccccc1N=c1oc2c(OC)cccc2cc1C(=O)NCc1ccco1	69*	.	83*	25*	i	76*	67*	17
CCOC(=O)c1sc(NC(=S)NC(=O)c2ccccc2)c(C(=O)OCC)c1C	51*	4	77*	i	i	51*	98*	114*
Cc1cccc(NS(=O)(=O)c2cn(C)c(=O)n(C)c2=O)c1C	0	-10	.	i	i	2	.	.
COc1ccc(N=C2C(=Nc3ccc(OC)cc3)N(c3ccccc3)C(=S)N2C(=O)c2ccc(Cl)cc2)cc1	5	48	17	i	i	3	.	.
COc1cc(OC)c(C=NNC(=S)NC23CC4CC(CC(C4)C2)C3)c(OC)c1	.	.	.	.	i	.	.	.
CCOc1cc(N2CCOCC2)c(OCC)cc1NC(=O)c1cnccn1	0	.	.	.	.	10	.	.
COC(=O)c1ccc(COc2ccccc2/C=C(\C#N)C(=O)Nc2c(C)cccc2C)cc1	65*	-104	-76	i	i	128*	85*	65*
O=C(CCn1nc(-c2ccc(Cl)cc2)c2ccccc2c1=O)Nc1cccnc1	-1	20	1	i	i	-1	.	.
CCOc1ccccc1NC(=O)NCc1ccccn1	-1	7	.	i	i	0	.	.
COc1cc(C(=O)Nc2nc(-c3ccc(Cl)cc3)c(C)s2)ccc1OCC(=O)Nc1ccc(F)cc1	99*	-1	77*	i	i	127*	71*	109*
Cc1cn(C2CCCCO2)c(=O)[nH]c1=O (stereo not given)	.	.	.	.	i	.	.	.
SMILES	XBP1 UPR activ	Lipid droplet	CHOP inh	TMEM16A inh	TMEM16A act	CHOP UPR activ	CHOP UPR conf	XBP1 UPR conf
O=C(Nc1ccc(F)cc1)c1ccc2snnc2c1	1	5	.	i	i	5	.	.
CC(=O)c1ccc(NC(=O)C(C)N2CCN(C/C=C/c3ccccc3)CC2)cc1 (stereo not given)	-1	-8	-12	i	i	0	.	.
Cc1ccc(-n2nc3cc(C)c(NC(=S)NC(=O)/C=C/c4ccco4)cc3n2)cc1	56*	1	29	i	i	65*	128*	114*
CC1CCCCC1N1CN=C(Nc2nc3ccccc3s2)NC1 (stereo not given)	90*	.	67	i	i	46*	86*	99*
C/C(=N\NC(=O)c1ccc(Cl)c(Cl)c1)c1ccccn1	4	0	.	i	i	367*	322*	.
COc1ccc(CNC(=O)c2csc(Cc3ccc(OC)cc3)n2)cc1	1	.	46	i	i	0	.	.
CCOc1cc(/C=N/Nc2cc(C)nc(-n3nc(C)cc3C)n2)ccc1O	48*	0	-48	i	i	86*	63*	27
COc1ccc(-c2oc(NC(=O)CCl)c(C#N)c2-c2ccc(OC)cc2)cc1	24	-3	-254	100*	i	489*	218*	.
COc1ccc(OCC(O)Cn2c(=N)n(Cc3ccccc3)c3ccccc32)cc1 (stereo not given)	1	-80	56	i	i	0	.	.
O=C(C1CCC(C(=O)N2CCc3ccccc32)CC1)N1CCc2ccccc21 (stereo not given)	-4	26	56	i	i	0	.	.
Cn1nc(C(F)(F)F)c(/C=N/OC(=O)c2ccccc2)c1SCc1ccccc1Cl	91*	.	2	i	i	52*	100*	115*
O=C(/C(=C/c1ccc(Cl)cc1)c1nc2ccccc2[nH]1)c1ccccc1	0	.	-48	i	i	211*	158*	.
CCC(=O)Nc1nc(=S)ss1	-5	-15	-8	i	i	-3	.	.

Screens from PubChem BioAssay.
